This is a sample that favours compounds with a hit; in the whole collection about 3.7% have one here.
KCNQ1 block = blocks the human KCNQ1 potassium channel; P51787; CHO-K1 KCNQ1, FluxOR thallium flux fluorescence; hits give high values; B-score at 10 µM; 310,000 compounds, 1.3% hits; AID 2642;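 active = compounds whose thallium flux B-score, printed positive for inhibition, exceeds three library SD while starting fluorescence stays within three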;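 also: channel opened by potassium depolarization with thallium stimulus after 20 min compound exposure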
Kir21 block = inhibitors of mouse Kir2.1 inward-rectifier potassium channel. HEK293-Kir2.1, FluxOR thallium flux fluorescence; hits give low values. P35561. 310,000 compounds, 0.85% hits. B-score at 10 µM. AID 1672;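 active = fluorescence ratio B-score at or below minus 3 SD of library scores, with starting-brightness B-score within 2 SD, cut at about -4.2 in these data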;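 also: channel flux triggered by added potassium and thallium sulfate stimulus; B-score of peak minus minimum fluorescence over baseline after thallium stimulus; more negative B-score means stronger Kir2.1 block with less thallium influx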
KCNK3 block = human KCNK3 channel inhibition, primary screen; AID 602410; CHO-KCNK3 thallium flux, FluxOR fluorescence; hits give low values; B-score at 10 µM; 340,000 compounds, 0.84% hits;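 active = B-score under library mean minus 4 SD, starting fluorescence ratio at most library mean plus 5 SD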;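 also: more negative B-score means stronger inhibition of thallium flux through KCNK3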
Target sequence (O14649 whole entry, looked up): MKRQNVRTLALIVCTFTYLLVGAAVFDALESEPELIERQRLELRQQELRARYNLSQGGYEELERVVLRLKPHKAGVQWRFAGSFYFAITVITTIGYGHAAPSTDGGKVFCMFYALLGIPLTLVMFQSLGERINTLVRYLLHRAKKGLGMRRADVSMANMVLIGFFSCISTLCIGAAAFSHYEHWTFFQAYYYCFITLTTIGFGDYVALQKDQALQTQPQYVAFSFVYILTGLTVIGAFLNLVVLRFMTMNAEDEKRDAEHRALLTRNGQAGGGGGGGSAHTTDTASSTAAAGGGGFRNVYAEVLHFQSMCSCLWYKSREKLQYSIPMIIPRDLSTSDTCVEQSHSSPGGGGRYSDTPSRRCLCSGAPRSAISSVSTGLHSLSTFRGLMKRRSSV
KCNK9 block = human KCNK9 channel inhibition; HEK293 KCNK9, FluxOR thallium flux fluorescence; hits give low values; 310,000 compounds, 1.2% hits; B-score at 10 µM; AID 488922; Q9NPC2;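 active = ratio B-score over 3 SD below the library mean, with starting fluorescence within 5 SD of its mean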;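 also: negative B-score means less thallium flux so channel inhibition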
KCNQ1 pot = human KCNQ1 channel potentiation or activation; B-score at 10 µM; P51787; 310,000 compounds, 0.35% hits; CHO-K1 KCNQ1, thallium flux FluxOR fluorescence; hits give high values; AID 2648;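 active = fluorescence ratio B-score, a plate-corrected score, at least three library SD, with initial intensity B-score within 5 SD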
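Doses: Single concentration per compound, DMSO matched to controls | Test system: KCNQ1-transfected CHO-K1 cells | Timing: 90 min dye loading and 20 min compound exposure, both at room temperature | Measured by: Kinetic FluxOR thallium fluorescence, 10-s 1-Hz baseline, 110-s post-stimulus read | Medium: Assay buffer with matched DMSO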
hERG protect = shields human hERG channel from block by proarrhythmic agents. Q12809. CHO-hERG, FluxOR thallium flux, dofetilide IC70 present. activation (rescue from dofetilide block), less the hit threshold, % at 10 µM. 310,000 compounds, 0.51% hits. AID 1511;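 active = activation above the mean of controls blocked by dofetilide plus 5 SD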;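 also: thallium influx through hERG after potassium depolarization seen as dye fluorescence rise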
Starred values were filed as active, the others as inactive.

What do the screens show for `c1ccc(C(c2ccccn2)c2ccccn2)cc1`?
KCNQ1 block: inactive; Kir21 block: -0.75; KCNK3 block: inactive; KCNK9 block: inactive; KCNQ1 pot: inactive; hERG protect: -1.5

Results for Cc1ccc(C(=O)CC(=O)c2ccccc2C)c(O)c1 ?
KCNQ1 block: inactive; Kir21 block: 0.16; KCNK3 block: inactive; KCNK9 block: inactive; KCNQ1 pot: inactive; hERG protect: 1.6

Results for CCOc1cc2c(cc1OCC)CN(C(=O)c1cccc(S(=O)(=O)N3CCCC3)c1)CC2 ?
KCNK3 block: -9.85*

How did COc1cccc(/C=N/NC(=O)c2cc(-c3ccccn3)nc3ccccc23)c1O do in these assays?
KCNK3 block: inactive

Results for CCOC(=O)c1nc(Nc2ccc(Nc3ccccc3)cc2)c2ccccc2n1 ?
KCNQ1 block: inactive; Kir21 block: 1.11; KCNK3 block: inactive; KCNK9 block: -7.59*; KCNQ1 pot: inactive; hERG protect: -16.4

How did COc1ccc(N)c2c1C(=O)c1ccccc1C2=O do in these assays?
KCNQ1 block: inactive; Kir21 block: 2.23; KCNK3 block: inactive; KCNK9 block: inactive; KCNQ1 pot: inactive; hERG protect: -12.1

Results for Cc1[nH]n(-c2ccc(Cl)cc2)c(=O)c1/C=N/c1nnc(-c2ccccc2)s1 ?
KCNQ1 block: inactive; Kir21 block: 0.13; KCNK3 block: inactive; KCNK9 block: inactive; KCNQ1 pot: 9*; hERG protect: 87.5*

Results for COc1ccc(CCNCC(C)c2ccccc2)cc1 (configuration not stated) ?
KCNQ1 block: inactive; Kir21 block: -0.94; KCNK3 block: inactive; KCNK9 block: inactive; KCNQ1 pot: inactive; hERG protect: -6.5

Results for COc1ccc2c(c1)N(S(=O)(=O)c1ccccc1)CCC2=O ?
KCNQ1 block: inactive; Kir21 block: -6.51*; KCNK3 block: inactive; KCNK9 block: inactive; KCNQ1 pot: inactive; hERG protect: -4.2

What do the screens show for `CC(Sc1n[nH]c(-c2ccccc2)n1)C(=O)c1c(N)n(C)c(=O)n(C)c1=O` (configuration not stated)?
KCNQ1 block: inactive; Kir21 block: 1.35; KCNK3 block: inactive; KCNK9 block: inactive; KCNQ1 pot: inactive; hERG protect: -15.2

Results for CCc1nc(N2CCCC(C)C2)c2oc3ccccc3c2n1 (configuration not stated) ?
KCNQ1 block: inactive; Kir21 block: -0.95; KCNK3 block: inactive; KCNK9 block: -7.42*; KCNQ1 pot: inactive; hERG protect: -11.7

Results for Oc1c(Cl)cc(Cl)cc1C=Nc1ccc(Br)cc1 ?
KCNQ1 block: inactive; Kir21 block: 0.72; KCNK3 block: inactive; KCNK9 block: inactive; KCNQ1 pot: inactive; hERG protect: 5.0*

How did COc1ccc(CC(=O)Nc2nc(C(C)(C)C)cs2)cc1 do in these assays?
KCNQ1 block: inactive; Kir21 block: -8.25*; KCNK3 block: inactive; KCNK9 block: inactive; KCNQ1 pot: inactive; hERG protect: 0.8

Results for Nn1c(SC/C=C/c2ccccc2)nnc1-c1ccco1 ?
KCNQ1 block: inactive; Kir21 block: 0.18; KCNK3 block: inactive; KCNK9 block: inactive; KCNQ1 pot: inactive; hERG protect: -2.0

Results for CCOc1nc2ccccc2cc1C=O ?
KCNQ1 block: inactive; Kir21 block: 0.85; KCNK3 block: inactive; KCNK9 block: inactive; KCNQ1 pot: 11*; hERG protect: 7.1*

Results for Clc1ccc(-c2ccc(CN3CCCCC3)o2)cc1 ?
KCNQ1 block: inactive; Kir21 block: 0.08; KCNK3 block: inactive; KCNK9 block: inactive; KCNQ1 pot: inactive; hERG protect: -7.8

What do the screens show for `CN(C)CCCN(C(=O)c1ccc2c(c1)CCCC2)c1nc2ccc(Cl)cc2s1`?
KCNQ1 block: inactive; Kir21 block: -4.28*; KCNK3 block: inactive; KCNK9 block: inactive; KCNQ1 pot: inactive; hERG protect: -22.1

Results for COc1ccc(OC)c(S(=O)(=O)Nc2ccccc2SC)c1 ?
KCNQ1 block: inactive; Kir21 block: -4.63*; KCNK3 block: inactive; KCNK9 block: inactive; KCNQ1 pot: inactive; hERG protect: -12.0

What do the screens show for `COc1ccc(CCC(=O)NCCOc2ccc(C)cc2)cc1`?
KCNQ1 block: inactive; Kir21 block: -0.63; KCNK3 block: inactive; KCNK9 block: inactive; KCNQ1 pot: 11*; hERG protect: -2.6

Results for CC(C)c1ccc(/C=C/C(=O)NC(=S)NN2CCOCC2)cc1 ?
KCNQ1 block: inactive; Kir21 block: -0.23; KCNK3 block: inactive; KCNK9 block: inactive; KCNQ1 pot: inactive; hERG protect: -9.3

Results for Cn1c(O)c(N=NC(=O)C2COc3ccccc3O2)c2ccccc21 (configuration not stated) ?
KCNQ1 block: inactive; Kir21 block: 0.25; KCNK3 block: inactive; KCNK9 block: inactive; KCNQ1 pot: inactive; hERG protect: -5.5

How did COc1cc(/C=C/C(=O)c2ccc3c(c2)OCO3)cc(Cl)c1O do in these assays?
KCNQ1 block: 6*; Kir21 block: -9.65; KCNK3 block: inactive; KCNK9 block: -7.04*; KCNQ1 pot: inactive; hERG protect: -11.8

How did CC(CC(=O)Nc1ccc(F)c([N+](=O)[O-])c1)c1ccccc1 (configuration not stated) do in these assays?
KCNQ1 block: 6*; Kir21 block: -0.49; KCNK3 block: inactive; KCNK9 block: inactive; KCNQ1 pot: inactive; hERG protect: -3.5

How did OCCN(CCO)CC(O)COCCC12CC3CC(CC(C3)C1)C2 (configuration not stated) do in these assays?
KCNQ1 block: 8*; Kir21 block: 0.06; KCNK3 block: inactive; KCNK9 block: inactive; KCNQ1 pot: inactive; hERG protect: -15.8

Results for O=C(c1ccc2nccnc2c1)N1CCN(c2ccccc2)CC1 ?
KCNQ1 block: inactive; Kir21 block: -1.63; KCNK3 block: inactive; KCNK9 block: inactive; KCNQ1 pot: inactive; hERG protect: -4.8

How did Cc1ccc(OCC(=O)NC(=S)Nc2ccc(Br)cn2)cc1 do in these assays?
KCNQ1 block: inactive; Kir21 block: -0.78; KCNK3 block: inactive; KCNK9 block: inactive; KCNQ1 pot: 9*; hERG protect: 11.8*
